# Experimental data: ChEMBL document CHEMBL4350976, “Sequence modification of heptapeptide selected by phage display as homing device for HT-29 colon cancer cells to improve the anti-tumour activity of drug delivery systems” (Eur J Med Chem, 2019); call rule not given here
# Where a SMILES comes first, the peptide text is derived from it. The star is where a group is joined. X1 = COc1cccc2c1C(=O)c1c(O)c3c(c(O)c1C2=O)C[C@@](O)(/C(C)=N/OCC(=O)*)C[C@@H]3O[C@H]1C[C@H](N)[C@H](O)[C@H](C)O1
# Assays:
# [1] = Drug metabolism in rat liver lysosomes homogenate assessed as increase in Dau = Aoa-Leu-OH metabolite formation at 0.05 ug/ul after 1 hr by LC-MS analysis; type: ADME, subcellular, Lysosome; conditions: tissue homogenate
# How it was run: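 Conjugates and rat liver lysosomal homogenate were each used at 0.05 µg/µL. Samples were taken at 0, 1, 3, 6 and 24 h. Metabolites were identified by LC-MS on a C18 column with a formic acid/acetonitrile gradient.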
# MDA-MB-231 = test: Cytostatic activity against human MDA-MB-231 cells preincubated for 24 hrs under serum free condition followed by compound washout and further incubation for 48 hrs in presence of serum by MTT assay; type: functional, cell-based
# How it was run: (§1)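 Cells were grown at 37 °C in 5% CO2 in medium with 10% heat-inactivated FBS (20% for OVCAR-3) plus penicillin/streptomycin. The medium was RPMI-1640 for most lines, DMEM for U-87 MG and MRC-5, and IMDM for PE/CA-PJ lines. Seeding was 3×10^3–10×10^3 cells per well. Cells had 24 h compound exposure, a wash, and 48 h further culture. Read-out was MTT, normalized to untreated cells and fitted by nonlinear regression for IC50.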
# HCT-116 = test: Cytostatic activity against human HCT116 cells preincubated for 24 hrs under serum free condition followed by compound washout and further incubation for 48 hrs in presence of serum by MTT assay; type: functional, cell-based; how it was run: as §1
# CT26.WT = test: Cytostatic activity against mouse CT26.WT cells preincubated for 24 hrs under serum free condition followed by compound washout and further incubation for 48 hrs in presence of serum by MTT assay; type: functional, cell-based; how it was run: as §1
# A549 [2] = test: Cytostatic activity against human A549 cells preincubated for 24 hrs under serum free condition followed by compound washout and further incubation for 48 hrs in presence of serum by MTT assay; type: functional, cell-based; how it was run: as §1
# NCI-H1650 = test: Cytostatic activity against human NCI-H1650 cells preincubated for 24 hrs under serum free condition followed by compound washout and further incubation for 48 hrs in presence of serum by MTT assay; type: functional, cell-based; how it was run: as §1
# NCI-H1975 = test: Cytostatic activity against human NCI-H1975 cells preincubated for 24 hrs under serum free condition followed by compound washout and further incubation for 48 hrs in presence of serum by MTT assay; type: functional, cell-based; how it was run: as §1
# B16 [3] = test: Cytostatic activity against mouse B16 cells preincubated for 24 hrs under serum free condition followed by compound washout and further incubation for 48 hrs in presence of serum by MTT assay; type: functional, cell-based; how it was run: as §1
# OVCAR-3 = test: Cytostatic activity against human OVCAR3 cells preincubated for 24 hrs under serum free condition followed by compound washout and further incubation for 48 hrs in presence of serum by MTT assay; type: functional, cell-based; how it was run: as §1
# DU-145 [4] = test: Cytostatic activity against human DU145 cells preincubated for 24 hrs under serum free condition followed by compound washout and further incubation for 48 hrs in presence of serum by MTT assay; type: functional, cell-based; how it was run: as §1
# U-87 MG = test: Potency index, ratio of compound IC50 to Daunomycin IC50 for human U87 cells preincubated for 24 hrs under serum free condition followed by compound washout and further incubation for 48 hrs in presence of serum by MTT assay; type: functional, U-87MG ATCC
# MCF7 = test: Potency index, ratio of compound IC50 to Daunomycin IC50 for human MCF7 cells preincubated for 24 hrs under serum free condition followed by compound washout and further incubation for 48 hrs in presence of serum by MTT assay; type: functional
# 4T1 = test: Potency index, ratio of compound IC50 to Daunomycin IC50 for mouse 4T1 cells preincubated for 24 hrs under serum free condition followed by compound washout and further incubation for 48 hrs in presence of serum by MTT assay; type: functional
# HT-29 = test: Potency index, ratio of compound IC50 to Daunomycin IC50 for human HT-29 cells preincubated for 24 hrs under serum free condition followed by compound washout and further incubation for 48 hrs in presence of serum by MTT assay; type: functional
# WiDr = test: Potency index, ratio of compound IC50 to Daunomycin IC50 for human WiDr cells preincubated for 24 hrs under serum free condition followed by compound washout and further incubation for 48 hrs in presence of serum by MTT assay; type: functional
# HepG2 = test: Potency index, ratio of compound IC50 to Daunomycin IC50 for human HepG2 cells preincubated for 24 hrs under serum free condition followed by compound washout and further incubation for 48 hrs in presence of serum by MTT assay; type: functional
# A549 [5] = test: Potency index, ratio of compound IC50 to Daunomycin IC50 for human A549 cells preincubated for 24 hrs under serum free condition followed by compound washout and further incubation for 48 hrs in presence of serum by MTT assay; type: functional
# A2058 = test: Potency index, ratio of compound IC50 to Daunomycin IC50 for human A2058 cells preincubated for 24 hrs under serum free condition followed by compound washout and further incubation for 48 hrs in presence of serum by MTT assay; type: functional
# [6] = Potency index, ratio of compound IC50 to Daunomycin IC50 for human M24 cells preincubated for 24 hrs under serum free condition followed by compound washout and further incubation for 48 hrs in presence of serum by MTT assay; type: functional
# B16 [7] = test: Potency index, ratio of compound IC50 to Daunomycin IC50 for mouse B16 cells preincubated for 24 hrs under serum free condition followed by compound washout and further incubation for 48 hrs in presence of serum by MTT assay; type: functional
# [8] = Potency index, ratio of compound IC50 to Daunomycin IC50 for human PECAPJ41 cells preincubated for 24 hrs under serum free condition followed by compound washout and further incubation for 48 hrs in presence of serum by MTT assay; type: functional
# DU-145 [9] = test: Potency index, ratio of compound IC50 to Daunomycin IC50 for human DU145 cells preincubated for 24 hrs under serum free condition followed by compound washout and further incubation for 48 hrs in presence of serum by MTT assay; type: functional
# [10] = Toxicity in SCID mouse xenografted with human HT-29 cells assessed as animal death at 38.3 mg/kg, ip administered thrice in first week and twice in second week (on days 13, 16, 20, 23 and 27) starting from 13 days post inoculation measured upto 30 days post inoculation; type: organism-based; conditions: in vivo
# How it was run: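 Female SCID mice (6–8 weeks, 22–27 g) with orthotopic HT-29 colon tumours. Conjugates given i.p. in distilled water for injection at 10 mg/kg Dau content (36.6 or 38.3 mg/kg conjugate) on days 13, 16, 20, 23 and 27, 8 mice/group. Study ended day 30; deaths and body weight recorded against a solvent-treated control group.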
# [11] = Retention time of the compound using 0.1% TFA in water and 0.1% TFA in acetonitrile-water (80:20 v/v) as eluents by RP-HPLC analysis; type: physicochemical
# How it was run: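 Analytical RP-HPLC. Eluent A was 0.1% TFA in water and eluent B was 0.1% TFA in acetonitrile-water (80:20, v/v). Gradient: 0% B held to 5 min, then to 90% B at 50 min. Flow 1 mL/min, detection at 220 nm. The column was a Phenomenex Aeris Peptide XB-C18 (250×4.6 mm, 3.6 μm) or a Nucleosil C18 (5 μm, 100 Å, 250×4.6 mm), depending on the conjugate series.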
# [12] = Drug uptake in human HT-29 cells cytoplasm at 50 uM after 90 mins by fluorescence based confocal microscopic analysis; type: ADME, subcellular; conditions: ht-29, 1.5 h
# How it was run: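 HT-29 cells were incubated with 50 µM compound in RPMI for 90 min. Imaging was by confocal microscopy, with Dau detected at 550–600 nm emission.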
smiles,measurement,setting,value
COc1cccc2c1C(=O)c1c(O)c3c(c(O)c1C2=O)C[C@@](O)(/C(C)=N/OCC(=O)N[C@@H](CC(C)C)C(=O)N[C@@H](CCCNC(=N)N)C(=O)N[C@@H](CCCNC(=N)N)C(=O)N[C@@H](Cc1ccc(O)cc1)C(=O)N[C@H](C(=O)N[C@@H](Cc1cnc[nH]1)C(=O)N[C@@H](CC(C)C)C(=O)N[C@@H](Cc1ccccc1)C(=O)N[C@@H](Cc1ccc(O)cc1)C(=O)N[C@@H](C)C(=O)N[C@H](C(N)=O)[C@@H](C)O)C(C)C)C[C@@H]3O[C@H]1C[C@H](N)[C@H](O)[C@H](C)O1 (X1-LRRYVHLFYAT-NH2),Drug metabolism,[1],Metabolite_Detected
same,IC50,MDA-MB-231,4.6 µM
same,IC50,HCT-116,7.2 µM
same,IC50,CT26.WT,8.3 µM
same,IC50,A549 [2],5.9 µM
same,IC50,NCI-H1650,2.9 µM
same,IC50,NCI-H1975,3.7 µM
same,IC50,B16 [3],3 µM
same,IC50,OVCAR-3,11.3 µM
same,IC50,DU-145 [4],3.5 µM
same,Ratio IC50,U-87 MG,236.9
same,Ratio IC50,MCF7,38.8
same,Ratio IC50,4T1,284.6
same,Ratio IC50,HT-29,57.1
same,Ratio IC50,WiDr,62.8
same,Ratio IC50,HepG2,220.2
same,Ratio IC50,A549 [5],86.1
same,Ratio IC50,A2058,104.5
same,Ratio IC50,[6],61.7
same,Ratio IC50,B16 [7],335.4
same,Ratio IC50,[8],165.7
same,Ratio IC50,DU-145 [9],142.3
same,Activity,[10],Non-Toxic
same,Retention time,[11],31.2 to 33.2 min
same,Drug uptake,[12],Active
